Test: Toxicity liver stage against HepG2, at 10uM
Type: cell-based
Design: test concentration 10 uM, cell line HepG2-A16-CD81EGFP
Details: human, HepG2-A16-CD81EGFP cells; read-out: INHIBITION
In short: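 Uninfected HepG2-A16-CD81EGFP cells, 3 × 10^3 per well, 1536-well, plated on prespotted compound at 10 μM final, parasite-free screening media added to match infected plates; puromycin 10 μM positive, DMSO 0.5% negative; run in parallel with 48 h PbLuc assay at 37 °C, 5% CO2; viability by CellTiter-Glo luminescence, normalized to controls.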

Compound	cytotoxicity at 10 µM [%]
CCc1nnc(CN(C)C(=O)C(CC)n2c(CC)nc3ccccc32)o1 (configuration not stated)	-4.27
Cc1cc(C)c(CNC(=O)C2CCN(c3cnccn3)CC2)c(=O)[nH]1	-10.7
COCCNC(=O)c1cc(C2CC2)nc2onc(C3CCNC3)c12 (configuration not stated)	7.55
Cc1ccc(N2CCCC3(CCCC(=O)N3)C2)nn1 (configuration not stated)	-1.52
CNC(=O)[C@@H]1C[C@H](N)CN1S(=O)(=O)c1cc(Cl)cc(Cl)c1O	1.68
CCc1nc(-c2cncnc2C2CCCNC2)no1 (configuration not stated)	1.73
CCn1nc2c(cc1=O)CN(Cc1nnc(C3CC3)o1)CC2	-16.2
O=C(CCc1ccc(-n2cnnn2)cc1)Nc1ccncc1	-11.2
Cc1cc(NC(=O)C2CCCN(C(=O)NCC(C)C)C2)ccn1 (configuration not stated)	-10.5
Cc1cnc(-c2nc(C3CCN(C(=O)Cc4ccsc4)CC3)no2)cn1	-29.5
COCCNC(=O)c1cc(OC)c2ccoc2c1	-2.49
Cc1[nH]/c(=N\C(=O)c2csc(NCC(C)C)n2)sc1C	47.4
CCOC1CC2(CCN(Cc3cccn3C)CC2)C1	-149
CCOC(CC)C(=O)NCc1ccnc(Oc2ccc(F)cc2)c1 (configuration not stated)	-1.43
NC(=O)CCC1CCCN(c2ccnc3cc(F)ccc23)C1 (configuration not stated)	14.6
Cn1cc(C(O)CNC(=O)c2cc(Br)ccc2Cl)cn1 (configuration not stated)	2.06
Cn1nc(C2CCCC2)c(-c2ccc3c(c2)OCO3)c1N	-51.5
O=C(c1ccco1)N1CCCC1C1CCN(Cc2ccccc2)CC1 (configuration not stated)	0.821
COc1cc2c(cc1OC)C(=O)C(Sc1nncn1C)C2 (configuration not stated)	-5.65
CN(C)c1ccc(C(=O)NCCCNc2ccc(C(F)(F)F)cn2)cc1	-7.66
CN1CCCCC1Cc1nc(Cc2cccc(F)c2)no1 (configuration not stated)	-148
Cc1cc(N(C)Cc2ncc(-c3ccccc3C(=O)O)s2)ncn1	-0.241
CCCNC(=O)CSc1nnc2[nH]c(=O)cc(CC)n12	-17.3

Compound	cytotoxicity at 10 µM [%]
O=C(Cc1ccccn1)N1C[C@@H](Oc2cccnc2)[C@H]2OCCC[C@H]21	7.8
CC1=C(C#N)C(=O)N(C)C(=O)/C1=C\C1=Cc2ccccc2OC1	-39.4
c1ccc(-c2noc(CNC3CCCN(c4cccnn4)C3)n2)nc1 (configuration not stated)	4.86
COCC(=O)N1CCOC(c2ccc(N(C)C)cn2)C1 (configuration not stated)	-13.1
CC(C)C(=O)Nc1cc(C(C)(C)C)nn1-c1ccccn1	-4.1
COc1ccccc1CN1C(=O)O[C@@H]2CN(Cc3cccc(C)n3)C[C@@H]21	2.64
COCc1nc(C(=O)N2CCN(c3nccc(OC)n3)CC2)cs1	-7.68
Cc1cc(C)n(CC2CCCN2C(=O)Cc2cn3ccccc3n2)n1 (configuration not stated)	2.47
O=C(Nc1cccnc1-n1cc(Cl)cn1)C1CCCC1	-43.3
Cc1nnc([C@@H]2CCO[C@@H]3CCN(C(=O)Cc4ccccn4)C[C@@H]32)o1	10.1
c1cncc(-c2noc(CCNc3ncnc4c3CCNCC4)n2)c1	3.38
CN(C)c1nccc(C2CN(C(=O)CO)C2)n1	-10.6
CC(C)NC1CCc2c(ccc(=O)n2CC2CC2)C1 (configuration not stated)	-76.5
CN1CC(=O)N(c2cnn(C)c2)CC12CCN(Cc1cccs1)C2 (configuration not stated)	3.48
CCC(C)N(Cc1c[nH]c(C)n1)Cc1ccccc1Cl (configuration not stated)	24.2
COc1cc(C)ccc1OCC(=O)NS(=O)(=O)c1cccnc1	4.03
Cc1ccc(C(=O)N2CCC3(CCCC3)CC2)c(=O)[nH]1	2.24
Cc1cc2[nH]c(=O)c(=O)[nH]c2cc1S(=O)(=O)NC1CCC(C)CC1 (configuration not stated)	-10.5
CS(=O)(=O)N1CCO[C@@H]2CN(C(=O)C3CCOC3)CC[C@@H]2C1 (some centres not stated)	-108
Cc1ccc(C(=O)CN(C2=NCCCCC2)c2ccccc2)cc1	17.7
Cc1nc(O)ccc1C(=O)NCc1ncoc1C	5.68
CCS(=O)(=O)N(C)c1ccc(C(=O)N2CCCC(C)C2)cc1 (configuration not stated)	-15.4
Cc1cc(NC(=O)N2CCOC(C(N)=O)C2)ccc1Br (configuration not stated)	-154

Compound	cytotoxicity at 10 µM [%]
O=C(Cc1cccc(O)c1)NCCCNC(=O)c1cccc(F)c1	1.65
CN(Cc1ccsc1)C(=O)c1cccc(S(=O)(=O)NC(C)(C)C)c1	-8.03
CN1CC2(CCCN(CCOCc3ccccc3)C2)OC1=O (configuration not stated)	-10.4
CCc1ncncc1C(=O)N1CCCN(Cc2ccc(C)cc2)CC1	-0.611
CCn1c(C(=O)N2CCN(C(=O)NC(C)C)CC2)cc2ccccc21	-1.94
CCOCc1cnc2n1CCN(Cc1scnc1C)C2C (configuration not stated)	8.85
CCn1cc(NC(=O)NCC(C)O)cn1 (configuration not stated)	-4.84
CCC(O)CN(C)Cc1nnc2ccccn12 (configuration not stated)	-26.7
CN(C(=O)COCc1ccccc1)C1CCN(CC2CCOC2)CC1 (configuration not stated)	-3.7
O=C(C1CC1)N1CCc2c(ncnc2N2CCN3CCCC3C2)C1 (configuration not stated)	-13.6
CCc1ccc(C(=O)N(CC)Cc2ccoc2)cc1S(C)(=O)=O	-4.89
Cn1cc(Br)cc(NC(=O)Cc2cccs2)c1=O	2.14
CCOC(=O)c1ccc(S(=O)(=O)NCc2cccnc2N(C)C)cc1	32.1
CC(C)n1cc2cc(NC(=O)Cn3cnnn3)ccc2n1	-138
NC(=O)CN1C(=O)CO[C@H]2CN(Cc3ccc(C(F)(F)F)cc3)C[C@H]21	0.523
CCc1noc(C(C)N2CCN(CC)CC2)n1 (configuration not stated)	-6.01
Cc1noc(C)c1CCCNC(=O)Nc1ccc2c(c1)COC2	3.27
CC(C)(C)c1cc(CN2CCOC(CN)C2)n[nH]1 (configuration not stated)	-12.1
CCOC(=O)N1CCN(C(=O)CCn2ccc3c(OC)cccc32)CC1	9.69
CN(C)C(=O)C1CCCN(C(=O)c2ccccc2-n2cc(CN)cn2)C1 (configuration not stated)	11.6
CC(CNC(=O)c1cccc(-n2cccn2)n1)Cn1ccnc1 (configuration not stated)	7.73
CC(O)CN1CCc2onc(-c3ccccc3F)c2C1 (configuration not stated)	0.963
CC(C)CCN1C[C@@H]2OCCN(c3ncc(F)cn3)[C@@H]2C1	4.91

Compound	cytotoxicity at 10 µM [%]
O=C(c1ccc(CN2CCCCC2)cc1)N1CCCC1c1cccs1 (configuration not stated)	-7.15
Cc1cccc(C)c1NC(=O)c1cccc(CN2CCCC2C)c1 (configuration not stated)	4.73
CN1CC[C@H](N(C)Cc2ccccc2)C[C@H](O)C1	-0.895
O=C(NCCn1ccnc1)c1ccn(-c2ccccc2)n1	0.449
c1cncc(CN2CCCC(c3nnc(-c4cnccn4)o3)C2)c1 (configuration not stated)	-7.36
Cc1ncccc1O[C@H]1CCN(C(=O)Cc2cccs2)CC[C@@H]1O	5.92
CN1C(=O)CC(c2ccncc2)C12CCN(c1ncccn1)CC2 (configuration not stated)	-108
CC(C)NC(=O)C1CCc2nnc(CNC(=O)c3ccc(Cl)cc3Cl)n21 (configuration not stated)	5.84
CC(=O)NC1CCCN(C(=O)CNc2cccc(C)c2Cl)C1 (configuration not stated)	-4.69
CCc1n[nH]c(C2CN(C(=O)c3ccc4c(c3)COC4)CCO2)n1 (configuration not stated)	-1.63
CC(C)n1ncc2c1NC(=O)CSC2C(C)(C)C (configuration not stated)	4.47
CCCC(=O)N1CCN(c2cc(-n3cnc(C)c3C)nc(C)n2)CC1	-1.89
CCc1nc(Cn2cncc(Br)c2=O)no1	-11.8
CCC(NS(C)(=O)=O)c1ccccc1C (configuration not stated)	-43.2
Cc1ccc(OCC(O)COC2CCOCC2)c(Br)c1 (configuration not stated)	-4.66
CCc1cc(C(=O)N2CCCC2c2nc(C)c(CC)c(O)n2)on1 (configuration not stated)	-14.2
Cn1nc2c(cc1=O)CN(Cc1coc(-c3cccc(F)c3)n1)CC2	-12.6
O=C(c1ncccn1)N1C[C@H]2CCC[C@@]2(COCc2ccncc2)C1	-3.08
Cc1cc(F)ccc1C(=O)N1C[C@@H]2COC[C@]2(CN(C)C)C1	-142
Cc1cccc(C(=O)NCc2cccnc2N(C)C)n1	0.72
CN(CCNC(=O)Nc1ccn(C)n1)Cc1ccc(F)cc1	8.16
O=C1NCCCCC1NC(=O)C1(c2ccccc2)CCOCC1 (configuration not stated)	-14.2
Cc1cnn(CCC(=O)N(CC2CN(C)CCO2)c2nccs2)c1 (configuration not stated)	-5.82

Compound	cytotoxicity at 10 µM [%]
CN1CCCC[C@@H]2[C@H]1[C@@H](c1ccccc1)CCN2C(=O)c1ccncc1	-13
CCOc1ncccc1NC(=O)NCC(O)c1ccc(OC)cc1 (configuration not stated)	-16.6
CN(CC1Cc2ccccc2CN1C)C(=O)Cc1cccs1 (configuration not stated)	-0.661
O=C1NCC(C(=O)Nc2ncc(Cc3ccc(F)cc3)s2)N1 (configuration not stated)	0.639
Cn1cc(Br)c(=O)c(NS(=O)(=O)c2cc(F)ccc2Cl)c1	-11
CC(C)C(=O)N1CCN(c2cc(N(C)C)cnn2)CC1	-6.45
Cc1cnn(CC2CCCN2C(=O)CN(C)C2CC2)c1 (configuration not stated)	3.63
O=C1[C@@H]2CCN(C3CCOCC3)C[C@@H]2OCCN1Cc1cccnc1	-80
CNS(=O)(=O)c1ccc(CCC(=O)NCc2cccc(OC)c2)cc1	-148
CCn1cnnc1CNC(=O)NC(C)C(C)C (configuration not stated)	-6.15
CC(C)n1ccc(-c2cc(C(=O)N3CCN(C)CC3)c3ccccn23)n1	9.49
N[C@@H]1c2ccccc2C2(CCN(c3cc(C(F)(F)F)ccn3)CC2)[C@H]1O	0.106
O=C(NCC(O)c1ccccc1)Nc1cccs1 (configuration not stated)	8.25
CN(CCCNC(=O)C1CCCN(C(N)=O)C1)S(C)(=O)=O (configuration not stated)	-4.76
Cn1nc2c(cc1=O)CN(CCCOc1ccc(C#N)cc1)CC2	22.9
Cc1ccccc1N1CCN(C(=O)CCc2nncn2C)C(C)C1 (configuration not stated)	3.34
Cc1ccc(C)c(OC(C)C(=O)NCc2cccnc2)c1 (configuration not stated)	2.13
N#Cc1cccc(C(=O)NC2CCc3c(ccc(=O)n3CC3CC3)C2)c1 (configuration not stated)	0.908
CC(C)(C)c1cnc(CN2CCC(NC(=O)NC3CCCCC3)CC2)o1	-3.73
COCC(=O)Nc1nccn1Cc1ccc(Br)cc1	-55.1
